Data as given in PubChem BioAssay AID504518 (Sanford-Burnham Center for Chemical Genomics, 2011).
Calls of active or inactive are those of the source.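 How the source made its calls: active means mean IC50 at or below 20 µM; inactive means the rest.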

Test system: HEK-293T NF-kB-Luc, TNFa-induced, luciferase luminescence 14 h
Assay: TNFa-induced NF-kB reporter inhibition, SAR follow-up, selectivity assay for B-cell antigen receptor NF-kB inhibitors, cell-based, HEK-293T, luminescence (AID 504518)
Procedure, shortened: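 material = HEK-293-T cells carrying an NF-kB-driven luciferase reporter | amount = 6000 cells per well | buffer or medium = phenol-red-free DMEM | reagent = TNF-alpha stimulus at 0.1 ng/mL final | compound dosing = dose series, DMSO at most 1% | times = 14 h compound exposure at 37 °C, 5% CO2 | measured by = SteadyGlo luminescence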

Compound	IC50
CCC(C)NC(=O)CCc1nc(-c2ccc(C(C)C)cc2)no1 (stereo not drawn)	3.48 µM
CCc1ccc(-c2noc(CCC(=O)NC)n2)cc1	> 79 µM (inactive)
CCOc1ccc(-c2nc(CSCC(=O)NCc3ccco3)c(C)o2)cc1	21.4 µM (inactive)
CCNC(=O)CCc1nc(-c2ccccc2C)no1	> 79 µM (inactive)
O=C(CCc1nc(-c2ccccc2)no1)NC1CC1	> 79 µM (inactive)
CCOC(=O)CC(NC(=O)c1ccc(Br)cc1)c1ccc(F)c([N+](=O)[O-])c1 (stereo not drawn)	73.4 µM (inactive)
Cc1oc(-c2ccc(C(F)(F)F)cc2)nc1CSCC(=O)NC1CC1	24.4 µM (inactive)
CCc1ccc(-c2nc(CSCC(=O)NC3CC3)c(-c3ccccc3)o2)cc1	> 79 µM (inactive)
CCOc1ccc(-c2noc(CCC(=O)O)n2)cc1	10.6 µM
CCOc1ccc(-c2nc(CSCC(=O)NCC3CC3)c(C)o2)cc1	55.4 µM (inactive)
CCNC(=O)CCc1nc(-c2cccc(OC)c2)no1	> 79 µM (inactive)
COc1cccc(-c2cc(=O)c3cc(NC(=O)c4ccccc4)ccc3[nH]2)c1	> 79 µM (inactive)
CNC(=O)CCc1nc(-c2ccc(C(C)C)cc2)no1	56.9 µM (inactive)
O=C(O)CCc1nc(-c2ccccc2)no1	> 79 µM (inactive)
CCc1ccc(-c2noc(CCC(=O)NC(C)(C)C)n2)cc1	22 µM (inactive)
CNC(=O)CCc1nc(-c2ccc(C(C)(C)C)cc2)no1	66.8 µM (inactive)
CCc1ccc(-c2nc(CSCC(=O)NC3CC3)c(C)o2)cc1	42.2 µM (inactive)
COC(=O)CCc1nc(-c2ccc(C(C)(C)C)cc2)no1	0.22 µM
CCc1ccc(-c2noc(CCC(=O)NC(C)CC)n2)cc1 (stereo not drawn)	14.1 µM
CCCCOc1ccc(-c2nc(CSCC(=O)O)c(C)o2)cc1	0.04 µM
CCOc1ccc(-c2nc(CSCC(N)=O)c(C)o2)cc1	> 79 µM (inactive)
CCNC(=O)CCc1nc(-c2ccc(C(C)(C)C)cc2)no1	35.8 µM (inactive)
COc1ccc(-c2nc(CSCC(=O)NCc3ccco3)c(C)o2)cc1	35.8 µM (inactive)
CCN(CC)C(=O)CCc1nc(-c2ccc(C(C)(C)C)cc2)no1	16.8 µM
CCOc1ccc(-c2nc(CSCC(=O)N(C)C)c(C)o2)cc1	78.5 µM (inactive)
CCNC(=O)CCc1nc(-c2ccccc2)no1	> 79 µM (inactive)

Compound	IC50
CCOc1ccc(-c2nc(CSCC(=O)O)c(C)o2)cc1	0.04 µM
CCOc1ccc(-c2nc(CSCC(=O)N3CCOCC3)c(C)o2)cc1	64.6 µM (inactive)
CCCCc1ccc(-c2noc(CCC(=O)NC)n2)cc1	1.98 µM
CC(C)(C)NC(=O)CCc1nc(-c2ccccc2)no1	> 79 µM (inactive)
C#CCNC(=O)CSCc1nc(-c2ccc(OCC)cc2)oc1C	> 79 µM (inactive)
CCNC(=O)CCc1nc(-c2c(Cl)cccc2Cl)no1	> 79 µM (inactive)
CCOc1cccc(-c2nc(CSCC(=O)NC3CC3)c(C)o2)c1	> 79 µM (inactive)
Cc1oc(-c2ccccc2)nc1CSCC(=O)NC1CC1	> 79 µM (inactive)
COc1ccc(C(=O)Nc2ccc3[nH]c(-c4cccc(OC)c4)cc(=O)c3c2)cc1	> 79 µM (inactive)
CCCCOc1ccc(-c2nc(CSCC(=O)NCc3ccco3)c(C)o2)cc1	13.1 µM
CCNC(=O)CCc1nc(-c2ccc(OCC)cc2)no1	> 79 µM (inactive)
Cc1oc(-c2ccc(OC(F)(F)F)cc2)nc1CSCC(=O)O	0.11 µM
CCCCc1ccc(-c2noc(CCC(=O)NC3CC3)n2)cc1	0.55 µM
CCCCc1ccc(-c2noc(CCC(=O)NCC)n2)cc1	0.77 µM
CC(C)c1ccc(-c2noc(CCC(=O)NC3CC3)n2)cc1	3.11 µM
CNC(=O)CCc1nc(-c2ccccc2)no1	> 79 µM (inactive)
CCc1ccc(-c2noc(CCC(=O)NC3CC3)n2)cc1	21.1 µM (inactive)
CC(C)(C)c1ccc(-c2noc(CCC(=O)NC3CCC3)n2)cc1	1.18 µM
CCCCc1ccc(-c2noc(CCC(=O)NC(C)CC)n2)cc1 (stereo not drawn)	0.51 µM
CCNC(=O)CCc1nc(-c2ccc(C(C)C)cc2)no1	21.3 µM (inactive)
CCc1ccc(-c2nc(CSCC(=O)NCc3ccco3)c(C)o2)cc1	> 79 µM (inactive)
Cc1ccc(-c2nc(CSCC(=O)NCc3ccco3)c(C)o2)cc1	33.6 µM (inactive)
CCOc1ccc(-c2nc(CSCC(=O)NC(C)(C)C)c(C)o2)cc1	37.7 µM (inactive)
CCCOc1ccc(-c2nc(CSCC(=O)NC3CC3)c(C)o2)cc1	31.5 µM (inactive)
COc1cccc(-c2cc(=O)c3cc(NC(=O)c4ccc(N(C)C)cc4)ccc3[nH]2)c1	15.2 µM
CCNC(=O)CCc1nc(-c2ccc(CC)cc2)no1	65.3 µM (inactive)

Compound	IC50
Cc1oc(-c2ccccc2)nc1CSCC(=O)NCc1ccco1	> 79 µM (inactive)
CCOc1ccc(-c2nc(CSCC(=O)NC3CC3)c(C)o2)cc1	> 79 µM (inactive)
CCC(C)NC(=O)CCc1nc(-c2ccc(C(C)(C)C)cc2)no1 (stereo not drawn)	3 µM
CN(C)C(=O)CCc1nc(-c2ccc(C(C)(C)C)cc2)no1	42.2 µM (inactive)
CCNC(=O)CCc1nc(-c2cccc(F)c2)no1	> 79 µM (inactive)
Cc1ccc(-c2nc(CSCC(=O)NC3CC3)c(C)o2)cc1	71.1 µM (inactive)
CC(C)Nc1ccc(C(CC(=O)O)NC(=O)c2ccccc2)cc1[N+](=O)[O-] (stereo not drawn)	> 79 µM (inactive)
CC(C)(C)c1ccc(-c2noc(CCC(=O)O)n2)cc1	0.29 µM
CCOc1ccccc1-c1nc(CSCC(=O)NC2CC2)c(C)o1	> 79 µM (inactive)
CCOc1ccccc1-c1nc(CSCC(=O)O)c(C)o1	> 79 µM (inactive)
CCNC(=O)CCc1nc(-c2ccccc2Cl)no1	> 79 µM (inactive)
CC(C)(C)c1ccc(-c2noc(CCC(=O)NC3CC3)n2)cc1	12 µM
COc1ccc(-c2nc(CSCC(=O)NC3CC3)c(C)o2)cc1	> 79 µM (inactive)
CCOc1ccc(-c2nc(CSCC(=O)NC3CCC3)c(C)o2)cc1	38.7 µM (inactive)
CCOc1ccc(-c2nc(CSCC(=O)NC)c(C)o2)cc1	> 79 µM (inactive)
CCCOc1ccc(-c2nc(CSCC(=O)NCc3ccco3)c(C)o2)cc1	9.74 µM
CCOc1ccc(-c2nc(CSCC(=O)NC3CC3)c(-c3ccccc3)o2)cc1	> 79 µM (inactive)
Cc1oc(-c2ccc(C(F)(F)F)cc2)nc1CSCC(=O)O	0.38 µM
CC(C)c1ccc(-c2noc(CCC(=O)NC(C)(C)C)n2)cc1	5 µM
CCC(C)NC(=O)CCc1nc(-c2ccccc2)no1 (stereo not drawn)	> 79 µM (inactive)
CCNC(=O)CCc1nc(-c2cccc(C)c2)no1	> 79 µM (inactive)
CC(C)(C)c1ccc(-c2noc(CCC(N)=O)n2)cc1	0.78 µM
CCCCc1ccc(-c2noc(CCC(=O)NC(C)(C)C)n2)cc1	0.66 µM
CCCCOc1ccc(-c2nc(CSCC(=O)NC3CC3)c(C)o2)cc1	11.1 µM
Cc1oc(-c2ccc(OC(F)(F)F)cc2)nc1CSCC(=O)NC1CC1	27.9 µM (inactive)
CCCOc1ccc(-c2nc(CSCC(=O)O)c(C)o2)cc1	0.03 µM
